Reference: ChEMBL document CHEMBL4689842, “EUbOPEN Chemogenomics Library wave 1” (2021)

Tested on: HEK-293T
Assay: Multiplex assay against HEK293T;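 for Population Tubulin-Different-Phenotype (%): share of the cells with healthy nuclei that show this phenotype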
Assay type: toxicity, cell-based
Conditions: human
In short: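 Values for tubulin, mitochondrial-mass and membrane-permeability phenotypes are per cents of cells with healthy nuclei. These cells were identified by CellPathfinder machine-learning gating of live cells that had been stained at seeding with Hoechst33342, BioTracker Green Microtubule Cytoskeleton Dye, MitoTracker Red and Annexin V Alexa Fluor 680 and imaged on a CQ1 microscope at 37°C and 5% CO2 after compound addition. The gating first set Hoechst high-intensity objects apart from normal cells, then split normal cells into healthy, pyknosed or fragmented nuclei, and pyknosed cells into mitotic or apoptotic.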

[1] = 12 h, 1 µM, compound concentration 1 uM, replicate 1
[2] = 12 h, 1 µM, compound concentration 1 uM, replicate 2
[3] = 12 h, 10 µM, compound concentration 10 uM, replicate 1
[4] = 12 h, 10 µM, compound concentration 10 uM, replicate 2
[5] = 24 h, 1 µM, compound concentration 1 uM, replicate 1
[6] = 24 h, 1 µM, compound concentration 1 uM, replicate 2
[7] = 24 h, 10 µM, compound concentration 10 uM, replicate 1
[8] = 24 h, 10 µM, compound concentration 10 uM, replicate 2

For COc1cc2c(Nc3ccc(NC(=O)c4ccccc4)cc3)ncnc2cc1OCCCN1CCOCC1, the “Population Apoptotic (%)” value [1] was 25%, the “Population Fragmented Nuclei (%)” value [1] was 13% and the “Population Healthy Nuclei (%)” value [1] was 42%. The “Population Hoechst High Intensity Objects (%)” value [1] was 18%, the “Population Membrane Permeable-Phenotype (%)” value [1] was 29% and the “Population Mitochondria Different-Phenotype (%)” value [1] was 17%. The “Population Mitotic Cells (%)” value [1] was 74%, the “Population Normal (%)” value [1] was 81% and the “Population Pyknosed Nuclei (%)” value [1] was 43%. The “Population Tubulin-Different-Phenotype (%)” value [1] was 81%, the “Total Cell Count” value [1] was 532 and the “Population Apoptotic (%)” value [2] was 26%. The “Population Fragmented Nuclei (%)” value [2] was 3%, the “Population Healthy Nuclei (%)” value [2] was 84% and the “Population Hoechst High Intensity Objects (%)” value [2] was 6%. For the same compound, the “Population Membrane Permeable-Phenotype (%)” value [2] was 15%, the “Population Mitochondria Different-Phenotype (%)” value [2] was 39% and the “Population Mitotic Cells (%)” value [2] was 73%. For the same compound, the “Population Normal (%)” value [2] was 93%, the “Population Pyknosed Nuclei (%)” value [2] was 12% and the “Population Tubulin-Different-Phenotype (%)” value [2] was 96%. For the same compound, the “Total Cell Count” value [2] was 927, the “Population Apoptotic (%)” value [3] was 17% and the “Population Fragmented Nuclei (%)” value [3] was 17%. For the same compound, the “Population Healthy Nuclei (%)” value [3] was 59%, the “Population Hoechst High Intensity Objects (%)” value [3] was 11% and the “Population Membrane Permeable-Phenotype (%)” value [3] was 3%. For the same compound, the “Population Mitochondria Different-Phenotype (%)” value [3] was 9%, the “Population Mitotic Cells (%)” value [3] was 82% and the “Population Normal (%)” value [3] was 88%. For the same compound, the “Population Pyknosed Nuclei (%)” value [3] was 22%, the “Population Tubulin-Different-Phenotype (%)” value [3] was 9% and the “Total Cell Count” value [3] was 626. For the same compound, the “Population Apoptotic (%)” value [4] was 6%, the “Population Fragmented Nuclei (%)” value [4] was 3% and the “Population Healthy Nuclei (%)” value [4] was 89%. The “Population Hoechst High Intensity Objects (%)” value [4] was 2%, the “Population Membrane Permeable-Phenotype (%)” value [4] was 2% and the “Population Mitochondria Different-Phenotype (%)” value [4] was 12%. For the same compound, the “Population Mitotic Cells (%)” value [4] was 93%, the “Population Normal (%)” value [4] was 97% and the “Population Pyknosed Nuclei (%)” value [4] was 6%. For the same compound, the “Population Tubulin-Different-Phenotype (%)” value [4] was 13%, the “Total Cell Count” value [4] was 1320 and the “Population Apoptotic (%)” value [5] was 29%. For the same compound, the “Population Fragmented Nuclei (%)” value [5] was 14%, the “Population Healthy Nuclei (%)” value [5] was 58% and the “Population Hoechst High Intensity Objects (%)” value [5] was 21%. The “Population Membrane Permeable-Phenotype (%)” value [5] was 20%, the “Population Mitochondria Different-Phenotype (%)” value [5] was 22% and the “Population Mitotic Cells (%)” value [5] was 70%. The “Population Normal (%)” value [5] was 78%, the “Population Pyknosed Nuclei (%)” value [5] was 26% and the “Population Tubulin-Different-Phenotype (%)” value [5] was 89%. For the same compound, the “Total Cell Count” value [5] was 523, the “Population Apoptotic (%)” value [6] was 2% and the “Population Fragmented Nuclei (%)” value [6] was 5%. The “Population Healthy Nuclei (%)” value [6] was 87%, the “Population Hoechst High Intensity Objects (%)” value [6] was 6% and the “Population Membrane Permeable-Phenotype (%)” value [6] was 22%. The “Population Mitochondria Different-Phenotype (%)” value [6] was 25%, the “Population Mitotic Cells (%)” value [6] was 97% and the “Population Normal (%)” value [6] was 93%. The “Population Pyknosed Nuclei (%)” value [6] was 7%, the “Population Tubulin-Different-Phenotype (%)” value [6] was 97% and the “Total Cell Count” value [6] was 1034. For the same compound, the “Population Apoptotic (%)” value [7] was 9%, the “Population Fragmented Nuclei (%)” value [7] was 12% and the “Population Healthy Nuclei (%)” value [7] was 75%. The “Population Hoechst High Intensity Objects (%)” value [7] was 9%, the “Population Membrane Permeable-Phenotype (%)” value [7] was 11% and the “Population Mitochondria Different-Phenotype (%)” value [7] was 5%. The “Population Mitotic Cells (%)” value [7] was 90%, the “Population Normal (%)” value [7] was 90% and the “Population Pyknosed Nuclei (%)” value [7] was 11%. The “Population Tubulin-Different-Phenotype (%)” value [7] was 13%, the “Total Cell Count” value [7] was 622 and the “Population Apoptotic (%)” value [8] was 4%. The “Population Fragmented Nuclei (%)” value [8] was 14%, the “Population Healthy Nuclei (%)” value [8] was 79% and the “Population Hoechst High Intensity Objects (%)” value [8] was 4%. The “Population Membrane Permeable-Phenotype (%)” value [8] was 5%, the “Population Mitochondria Different-Phenotype (%)” value [8] was 3% and the “Population Mitotic Cells (%)” value [8] was 95%. The “Population Normal (%)” value [8] was 95%, the “Population Pyknosed Nuclei (%)” value [8] was 5% and the “Population Tubulin-Different-Phenotype (%)” value [8] was 15%. For the same compound, the “Total Cell Count” value [8] was 1748.
